Measurements from different studies.
Compare with care: the assays were run in different laboratories.
Melanocortin receptor 4: Melanocortin receptor 4 (Mus musculus, UniProt P56450)
Tspo: Translocator protein (Tspo, Rattus norvegicus, UniProt P16257)
GLP2R: Glucagon-like peptide 2 receptor (GLP2R, Homo sapiens, UniProt O95838)

SMILES | target | read-out | mode | method | notes | quantity | value
N=C(N)NCCC[C@H](NC(=O)[C@@H](N)CC(=O)O)C(=O)N[C@@H](Cc1ccccc1)C(=O)O | Melanocortin receptor 4 | reporter gene | agonist |  |  | EC50 | > 100 µM
CNC(=O)[C@@]12C[C@@H]1[C@@H](n1cnc3c(NC)nc(C#Cc4ccccc4)nc31)[C@H](O)[C@@H]2O | Tspo | ligand displacement |  | radioligand |  | Ki | > 10 µM
Cc1cc2nc3c(=O)[nH]c(=O)nc-3n(C[C@H](O)[C@H](O)[C@H](O)COP(=O)(O)OP(=O)(O)OC[C@H]3O[C@@H](n4cnc5c(N)ncnc54)[C@H](O)[C@@H]3O)c2cc1C | Dihydrolipoyl dehydrogenase, mitochondrial (DLD, Homo sapiens, UniProt P09622) | binding |  |  | lysate | Kd | 0.641 µM
CSCC[C@H](NC(=O)[C@@H](NC(=O)[C@@H](N)Cc1ccc(O)cc1)C(C)C)C(=O)NCC(=O)N[C@@H](Cc1c[nH]cn1)C(=O)N[C@@H](Cc1ccccc1)C(=O)O | Melanocortin receptor 4 | reporter gene | agonist |  |  | EC50 | > 100 µM
CNC(=O)[C@@]12C[C@@H]1[C@@H](n1cnc3c(NCc4cccc(Cl)c4)nc(Cl)nc31)[C@H](O)[C@@H]2O | Tspo | ligand displacement |  | radioligand |  | Ki | > 10 µM
N=C(N)NCCC[C@H](NC(=O)[C@H](CC(=O)O)NC(=O)[C@H](Cc1c[nH]c2ccccc12)NC(=O)[C@H](CCCNC(=N)N)NC(=O)[C@@H](N)Cc1ccccc1)C(=O)N[C@@H](Cc1ccccc1)C(=O)NCC(=O)O | Melanocortin receptor 4 | reporter gene | agonist |  |  | EC50 | 47.4 µM
Cc1cnc(-c2ccc(-c3ccc(NC(=O)Nc4c(F)cc(F)cc4F)cc3F)c3c2C(=O)NC3)[nH]1 | High affinity nerve growth factor receptor (NTRK1, Homo sapiens, UniProt P04629) | binding |  | competition with immobilised ligand |  | Kd | 0.001 µM
N=C(N)NCCC[C@H](NC(=O)[C@H](CC(=O)O)NC(=O)[C@H](Cc1c[nH]c2ccccc12)NC(=O)[C@H](CCCNC(=N)N)NC(=O)[C@H](Cc1ccccc1)NC(=O)[C@@H](N)Cc1c[nH]cn1)C(=O)N[C@@H](Cc1ccccc1)C(=O)NCC(=O)O | Melanocortin receptor 4 | reporter gene | agonist |  |  | EC50 | 8.38 µM
O=C(O)CC(=O)C(=O)O | L-lactate dehydrogenase A chain (LDHA, Homo sapiens, UniProt P00338) | binding |  | fluorescence |  | Kd | 642 µM
N=C(N)NCCC[C@H](NC(=O)[C@H](CC(=O)O)NC(=O)[C@H](Cc1c[nH]c2ccccc12)NC(=O)[C@@H](N)CCCNC(=N)N)C(=O)N[C@@H](Cc1ccccc1)C(=O)NCC(=O)O | Melanocortin receptor 4 | reporter gene | agonist |  |  | EC50 | > 100 µM
CC[C@H](C)[C@H](NC(=O)[C@H](CC(=O)O)NC(=O)[C@H](CO)NC(=O)[C@@H](NC(=O)[C@H](Cc1ccccc1)NC(=O)[C@@H](NC(=O)CNC(=O)[C@H](CC(=O)O)NC(=O)[C@H](C)NC(=O)[C@@H](N)Cc1c[nH]cn1)[C@@H](C)O)[C@@H](C)O)C(=O)N[C@@H](CC(N)=O)C(=O)N[C@@H](CCCCN)C(=O)N[C@H](C(=O)N[C@@H](CC(C)C)C(=O)N[C@@H](CC(=O)O)C(=O)N[C@@H](CC(=O)O)C(=O)N[C@@H](CCSC)C(=O)N[C@@H](C)C(=O)N[C@@H](C)C(=O)N[C@@H](CCCCN)C(=O)N[C@@H](CCC(=O)O)C(=O)N[C@@H](Cc1ccccc1)C(=O)N[C@@H](CC(C)C)C(=O)N[C@@H](CCCCN)C(=O)N[C@@H](Cc1c[nH]c2ccccc12)C(=O)N[C@@H](CC(C)C)C(=O)N[C@H](C(=O)N[C@@H](CC(N)=O)C(=O)N[C@H](C(=O)N[C@@H](CCCCN)C(=O)N[C@H](C(=O)N[C@H](C(=O)N[C@@H](CCC(N)=O)C(=O)O)[C@@H](C)O)C(C)C)[C@@H](C)O)[C@@H](C)CC)[C@@H](C)CC | GLP2R | reporter gene | agonist | luciferase |  | EC50 | 0.033 µM
O[C@@H]1[C@H](O)[C@@H]2C[C@@H]2[C@H]1n1cnc2c(NCCc3ccccc3)nc(C#Cc3ccccc3)nc21 | Tspo | ligand displacement |  | radioligand |  | Ki | > 10 µM
N#Cc1ccc(COc2cccc(C3CCN(Cc4nc5ccc(C(=O)O)cc5n4C[C@@H]4CCO4)CC3)n2)c(F)c1 | GLP2R | cAMP | agonist |  |  | EC50 | > 20 µM
O=C(OC[C@H]1OC[C@H](OC(=O)c2cc(O)c(O)c(O)c2)[C@@H](O)[C@@H]1O)c1cc(O)c(O)c(O)c1 | Replicase polyprotein 1ab, main protease (rep, Severe acute respiratory syndrome coronavirus 2, UniProt P0DTD1) | binding |  | SPR |  | Kd | 1.18 µM
CNc1nc(C#Cc2ccc(Cl)s2)nc2c1ncn2[C@H]1[C@H](O)[C@H](O)[C@]2(C(=O)OCCc3ccccc3)C[C@H]12 | Tspo | ligand displacement |  | radioligand |  | Ki | > 10 µM
